Data as given in ChEMBL document CHEMBL2311421, “Synthesis, crystal structure and antidiabetic activity of substituted (E)-3-(Benzo [d]thiazol-2-ylamino) phenylprop-2-en-1-one” (Eur J Med Chem, 2013).

Tests used:
[1] = Inhibition of Swiss mouse intestinal glucosidase
In short: (§1)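 Enzyme source: tissue homogenates of pancreas, liver or small intestine from 12 h-starved 10-week-old male Swiss mice (20 g), made 1:10 w/v in ice-cold 10 mM phosphate buffer with 6 mM NaCl plus protease inhibitors. Spun at 10,000 rpm for 10 min; supernatant diluted to A280 0.4. Assayed as for amylase. IC50 from mean of n = 3.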

[2] = Inhibition of Swiss mouse liver glucosidase; in short: as §1
Pancreatic alpha-amylase = target: T1, Pancreatic alpha-amylase (Sus scrofa, UniProt P00690); test: Inhibition of pig pancreatic alpha-amylase by Bernfeld method
T1 sequence (P00690 whole entry): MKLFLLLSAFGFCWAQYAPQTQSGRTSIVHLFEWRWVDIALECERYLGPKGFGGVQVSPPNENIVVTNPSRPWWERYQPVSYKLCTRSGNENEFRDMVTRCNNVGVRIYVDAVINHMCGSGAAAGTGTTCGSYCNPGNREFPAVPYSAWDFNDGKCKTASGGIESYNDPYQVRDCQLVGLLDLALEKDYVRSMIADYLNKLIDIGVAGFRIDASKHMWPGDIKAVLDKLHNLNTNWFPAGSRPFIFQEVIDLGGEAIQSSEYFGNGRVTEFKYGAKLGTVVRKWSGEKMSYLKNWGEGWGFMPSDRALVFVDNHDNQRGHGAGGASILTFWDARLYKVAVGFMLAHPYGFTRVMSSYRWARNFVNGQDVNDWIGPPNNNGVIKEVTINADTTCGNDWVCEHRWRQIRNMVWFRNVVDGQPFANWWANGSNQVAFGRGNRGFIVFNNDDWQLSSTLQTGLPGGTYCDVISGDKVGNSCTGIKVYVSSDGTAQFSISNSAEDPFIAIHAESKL

[3] = Inhibition of Swiss mouse pancreatic glucosidase; in short: as §1

Compound | IC50 ([1]; read-out: IC50) [µM] | IC50 ([2]; read-out: IC50) [µM] | IC50 (Pancreatic alpha-amylase) [µM] | IC50 [3] [µM] | IC50 [1] | IC50 [2]
CCOc1ccc2nc(N/C(=C\C(=O)c3ccc(C)cc3)SC)sc2c1 | 23.5 | 24.2 | 18.9 | 19.9 | – | –
CS/C(=C/C(=O)c1ccc(Br)cc1)Nc1nc2cc(C)c(C)cc2s1 | 25.9 | 16.7 | 16.9 | 24.7 | – | –
CS/C(=C/C(=O)c1ccc(Cl)cc1)Nc1nc2ccccc2s1 | 44.5 | 15 | 20.3 | 32.4 | – | –
CCOc1ccc2nc(N/C(=C\C(=O)c3ccc(Cl)cc3)SC)sc2c1 | 14.7 | 17.4 | 17.9 | 26.5 | – | –
CCOc1ccc2nc(N/C(=C\C(=O)c3ccc(F)cc3)SC)sc2c1 | 49.4 | 24.2 | 18.4 | 23.5 | – | –

Further lines, results first:

IC50 ([1]; read-out: IC50) [µM] | IC50 ([2]; read-out: IC50) [µM] | IC50 (Pancreatic alpha-amylase) [µM] | IC50 [3] [µM] | IC50 [1] | IC50 [2] | Compound
31.9 | 15.7 | 15.9 | 20.9 | – | – | CCOc1ccc2nc(N/C(=C\C(=O)c3ccc(Br)cc3)SC)sc2c1
45.3 | 15.4 | 17.8 | 21.7 | – | – | CS/C(=C/C(=O)c1ccc(Br)cc1)Nc1nc2ccccc2s1
– | – | 16.3 | 18 | Not Active | Not Active | CCOc1ccc2nc(N/C(=C\C(=O)c3ccccc3)SC)sc2c1
32.1 | 21.7 | 19.9 | 33.6 | – | – | CS/C(=C/C(=O)c1ccc(F)cc1)Nc1nc2ccccc2s1
29.3 | 21.4 | 18.6 | 23.2 | – | – | CCOc1ccc2nc(N/C(=C\C(=O)c3ccc(OC)cc3)SC)sc2c1
30 | 22.5 | 20.6 | 26.9 | – | – | CS/C(=C/C(=O)c1ccc(C)cc1)Nc1nc2ccccc2s1
– | > 100 | – | > 100 | Not Active | – | C[C@H]1O[C@H](O[C@H]2[C@H](O)[C@@H](O)[C@@H](O[C@H]3[C@H](O)[C@@H](O)C(O)O[C@@H]3CO)O[C@@H]2CO)[C@H](O)[C@@H](O)[C@@H]1N[C@H]1C=C(CO)[C@@H](O)[C@H](O)[C@H]1O (some centres not stated) [ACARBOSE]
